Experimental data reported in ChEMBL document CHEMBL1131614, “Novel calcium antagonists with both calcium overload inhibition and antioxidant activity. 1. 2-(3, 5-di-tert-butyl-4-hydroxyphenyl)-3-(aminopropyl)thiazolidinones” (J Med Chem, 1998).
Several values for one entry are separate records, joined by “and”; a condition that tells them apart may be missing. Identical values can stand only once.

How the values were obtained:
[1] = target: Voltage-dependent L-type calcium channel subunit alpha-1C (Rattus norvegicus, UniProt P22002); test: In vitro inhibition of K+ induced contractions of the isolated rat aorta.; assay type: functional, tissue-based
Voltage-dependent L-type calcium channel subunit alpha-1C, sequence (P22002 whole entry): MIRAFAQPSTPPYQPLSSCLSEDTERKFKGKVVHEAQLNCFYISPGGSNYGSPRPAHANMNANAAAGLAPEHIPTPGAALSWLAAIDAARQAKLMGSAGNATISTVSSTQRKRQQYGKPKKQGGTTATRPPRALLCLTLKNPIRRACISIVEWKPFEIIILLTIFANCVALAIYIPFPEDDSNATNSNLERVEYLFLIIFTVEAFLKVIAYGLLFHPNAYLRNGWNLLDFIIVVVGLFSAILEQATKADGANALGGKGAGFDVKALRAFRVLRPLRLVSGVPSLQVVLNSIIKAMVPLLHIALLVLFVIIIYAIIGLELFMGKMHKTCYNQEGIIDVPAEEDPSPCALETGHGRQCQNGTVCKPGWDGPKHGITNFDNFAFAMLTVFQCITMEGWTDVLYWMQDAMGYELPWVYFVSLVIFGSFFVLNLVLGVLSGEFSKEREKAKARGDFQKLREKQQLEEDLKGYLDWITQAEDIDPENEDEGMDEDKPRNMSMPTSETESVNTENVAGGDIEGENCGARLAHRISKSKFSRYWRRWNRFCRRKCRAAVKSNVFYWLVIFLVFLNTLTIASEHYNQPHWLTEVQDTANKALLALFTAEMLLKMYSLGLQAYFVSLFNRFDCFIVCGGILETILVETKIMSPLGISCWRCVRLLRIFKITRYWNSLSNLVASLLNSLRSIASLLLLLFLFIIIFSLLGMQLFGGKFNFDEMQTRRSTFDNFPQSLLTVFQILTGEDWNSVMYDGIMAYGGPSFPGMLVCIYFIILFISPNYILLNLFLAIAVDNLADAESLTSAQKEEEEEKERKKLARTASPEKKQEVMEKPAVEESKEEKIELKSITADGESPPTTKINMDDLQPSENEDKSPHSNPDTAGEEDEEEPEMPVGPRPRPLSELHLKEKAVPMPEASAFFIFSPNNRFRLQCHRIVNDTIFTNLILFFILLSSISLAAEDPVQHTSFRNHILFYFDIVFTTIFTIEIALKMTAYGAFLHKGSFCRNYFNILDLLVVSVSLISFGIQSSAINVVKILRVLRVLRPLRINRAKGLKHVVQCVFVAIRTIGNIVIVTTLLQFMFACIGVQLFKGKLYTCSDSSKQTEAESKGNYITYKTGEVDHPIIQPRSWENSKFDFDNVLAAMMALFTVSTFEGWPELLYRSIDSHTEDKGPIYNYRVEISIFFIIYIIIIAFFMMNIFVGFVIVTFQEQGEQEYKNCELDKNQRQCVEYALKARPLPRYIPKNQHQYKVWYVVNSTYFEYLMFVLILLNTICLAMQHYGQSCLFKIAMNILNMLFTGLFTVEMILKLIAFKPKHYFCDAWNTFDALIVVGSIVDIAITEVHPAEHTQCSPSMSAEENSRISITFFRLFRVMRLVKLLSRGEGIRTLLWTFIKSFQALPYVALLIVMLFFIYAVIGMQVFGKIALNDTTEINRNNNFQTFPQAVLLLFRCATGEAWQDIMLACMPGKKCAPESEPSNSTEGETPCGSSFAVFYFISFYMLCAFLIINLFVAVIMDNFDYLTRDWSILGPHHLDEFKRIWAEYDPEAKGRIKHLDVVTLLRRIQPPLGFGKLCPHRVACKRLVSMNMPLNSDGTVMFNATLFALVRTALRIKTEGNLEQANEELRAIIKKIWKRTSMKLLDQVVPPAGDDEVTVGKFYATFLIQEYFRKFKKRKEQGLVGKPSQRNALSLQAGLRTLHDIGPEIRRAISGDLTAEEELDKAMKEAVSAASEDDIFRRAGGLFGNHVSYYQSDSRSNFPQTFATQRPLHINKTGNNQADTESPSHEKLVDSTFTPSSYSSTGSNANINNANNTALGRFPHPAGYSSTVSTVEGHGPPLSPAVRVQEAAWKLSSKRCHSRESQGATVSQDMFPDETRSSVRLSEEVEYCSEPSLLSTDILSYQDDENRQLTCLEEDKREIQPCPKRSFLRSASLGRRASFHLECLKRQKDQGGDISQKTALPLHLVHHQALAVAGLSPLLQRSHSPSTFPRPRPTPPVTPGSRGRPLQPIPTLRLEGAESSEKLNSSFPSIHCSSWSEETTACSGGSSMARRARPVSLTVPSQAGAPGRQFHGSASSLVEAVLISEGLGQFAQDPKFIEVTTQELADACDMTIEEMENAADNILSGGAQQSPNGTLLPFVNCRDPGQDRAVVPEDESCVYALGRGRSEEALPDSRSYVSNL

[2] = species on record: Rattus norvegicus; test: In vitro inhibition of veratridine induced rat myocardiac cell death.; assay type: functional
[3] = target: T1, Seed linoleate 13S-lipoxygenase-1 (Glycine max) (UniProt P08170); test: In vitro inhibition of rabbit LDL oxidation by soybean lipoxygenase at 0.5 uM; assay type: functional
T1 sequence (whole entry): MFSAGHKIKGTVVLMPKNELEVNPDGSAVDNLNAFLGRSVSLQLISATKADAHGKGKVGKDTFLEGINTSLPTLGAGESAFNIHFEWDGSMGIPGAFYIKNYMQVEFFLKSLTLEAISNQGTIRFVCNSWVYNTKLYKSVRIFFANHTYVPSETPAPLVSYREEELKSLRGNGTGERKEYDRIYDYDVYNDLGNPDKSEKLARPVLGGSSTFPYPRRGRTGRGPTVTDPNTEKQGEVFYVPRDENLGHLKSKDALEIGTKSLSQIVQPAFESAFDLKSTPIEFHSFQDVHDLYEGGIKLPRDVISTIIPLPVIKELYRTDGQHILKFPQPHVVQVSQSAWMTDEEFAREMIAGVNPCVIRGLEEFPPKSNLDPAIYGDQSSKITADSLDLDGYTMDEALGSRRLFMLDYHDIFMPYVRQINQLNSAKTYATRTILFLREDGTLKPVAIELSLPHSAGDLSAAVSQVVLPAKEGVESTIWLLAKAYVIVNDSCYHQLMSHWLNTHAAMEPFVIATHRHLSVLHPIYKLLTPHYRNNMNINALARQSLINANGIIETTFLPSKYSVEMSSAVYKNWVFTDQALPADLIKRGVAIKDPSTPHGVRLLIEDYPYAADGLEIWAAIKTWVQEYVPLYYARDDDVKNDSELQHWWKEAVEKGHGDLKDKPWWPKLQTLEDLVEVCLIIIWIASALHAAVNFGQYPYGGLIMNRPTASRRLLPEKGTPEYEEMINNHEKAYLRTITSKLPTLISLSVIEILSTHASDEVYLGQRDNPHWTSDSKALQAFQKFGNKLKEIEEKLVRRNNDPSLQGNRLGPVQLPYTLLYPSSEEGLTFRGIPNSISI
In short: (§1)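 Compound added to rabbit LDL (Havel method), then soybean lipoxygenase type-IS at 40 μg/mL final. Incubated 24 h at 37 °C in a CO2 incubator. Oxidized LDL separated by gel-permeation chromatography, and fluorescence of the LDL fraction read at ex 360/em 430 nm. Expressed as percent of control.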

[4] = target: T1, Seed linoleate 13S-lipoxygenase-1 (Glycine max); test: In vitro inhibition of rabbit LDL oxidation by soybean lipoxygenase at 5 uM; assay type: functional; in short: as §1
[5] = target: T1, Seed linoleate 13S-lipoxygenase-1 (Glycine max); test: In vitro inhibition of rabbit LDL oxidation by soybean lipoxygenase.; assay type: functional; set-up: scale not given: the % may be the effect or the level left; in short: as §1

| Compound | IC50 [1] [nM] | IC>80 [2] [µM] | also measured |
| --- | --- | --- | --- |
| CN(C)CCCN1C(=O)CSC1c1cc(C(C)(C)C)c(O)c(C(C)(C)C)c1 (centres undefined) | 1500 | – | – |
| CN(c1nc2ccccc2s1)C1CCN(CCCCOc2ccc(F)cc2)CC1 | 760 | 0.032 | – |
| CN(CCCN1C(=O)CSC1c1cc(C(C)(C)C)c(O)c(C(C)(C)C)c1)Cc1ccccc1 (centres undefined) | 600 | – | – |
| CN(CCCN1C(=O)CSC1c1cc(C(C)(C)C)c(O)c(C(C)(C)C)c1)CC(O)COc1ccc2c(c1)OCO2 (centres undefined) | 430 | – | – |
| CN(CCCN1C(=O)CSC1c1cc(C(C)(C)C)c(O)c(C(C)(C)C)c1)Cc1ccc2c(c1)OCO2 (centres undefined) | 250 | – | – |
| CN(CCCN1C(=O)CSC1c1cc(C(C)(C)C)c(O)c(C(C)(C)C)c1)CCOc1ccc2c(c1)OCO2 (centres undefined) | 62 | 0.32 | LDL oxidation, % of control [3]: 12.9%; LDL oxidation remaining (% of control) [4]: 3% |
| CN(CCCN1C(=O)CSC1c1cc(C(C)(C)C)c(O)c(C(C)(C)C)c1)CC1CC1 (centres undefined) | 1200 | – | – |
| CCOCCN(C)CCCN1C(=O)CSC1c1cc(C(C)(C)C)c(O)c(C(C)(C)C)c1 (centres undefined) | 840 | – | – |
| CC(C)(C)c1cc(C2SCC(=O)N2CCCN2CCC(Cc3ccccc3)CC2)cc(C(C)(C)C)c1O (centres undefined) | 210 | 0.32 | – |
| COc1cc(OCCN(C)CCCN2C(=O)CSC2c2cc(C(C)(C)C)c(O)c(C(C)(C)C)c2)cc(OC)c1OC (centres undefined) | 300 | – | – |
| COc1ccc(CCN(C)CCCN2C(=O)CSC2c2cc(C(C)(C)C)c(O)c(C(C)(C)C)c2)cc1OC (centres undefined) | 93 | 1 | LDL oxidation, % of control [3]: 8.7%; LDL oxidation remaining (% of control) [4]: 0.6% |
| CC(C)(C)c1cc(C2SCC(=O)N2CCCN)cc(C(C)(C)C)c1O (centres undefined) | 4400 | – | – |
| CN(c1nc2ccccc2s1)C1CCN(CCCN2C(=O)CSC2c2cc(C(C)(C)C)c(O)c(C(C)(C)C)c2)CC1 (centres undefined) | 230 | 1 | LDL oxidation, % of control [3]: 25.8%; LDL oxidation remaining (% of control) [4]: 4.9% |
| COc1ccc(OCCN(C)CCCN2C(=O)CSC2c2cc(C(C)(C)C)c(O)c(C(C)(C)C)c2)cc1OC (centres undefined) | 180 | 1 | – |
| CN(CCCN1C(=O)CSC1c1cc(C(C)(C)C)c(O)c(C(C)(C)C)c1)CC(O)COc1ccccc1 (centres undefined) | 420 | – | – |
| COc1ccc(OCCN(C)CCCN2C(=O)CSC2c2cc(C(C)(C)C)c(O)c(C(C)(C)C)c2)cc1 (centres undefined) | 230 | – | – |
| COc1ccc([C@@H]2Sc3ccccc3N(CCN(C)C)C(=O)[C@@H]2OC(C)=O)cc1 [DILTIAZEM] | – | >10 | LDL oxidation, % of control [3]: 109%; LDL oxidation remaining (% of control) [4]: 111% |
| CN(C)CCN(C)CCCN1C(=O)CSC1c1cc(C(C)(C)C)c(O)c(C(C)(C)C)c1 (centres undefined) | 1700 | – | – |
| COc1ccc(CN(C)CCCN2C(=O)CSC2c2cc(C(C)(C)C)c(O)c(C(C)(C)C)c2)cc1OC (centres undefined) | – | 1 | – |
| Cc1c(C)c2c(c(C)c1O)CC[C@@](C)(CCC[C@H](C)CCC[C@H](C)CCCC(C)C)O2 | – | – | LDL oxidation, % of control [3]: 60.2%; LDL oxidation remaining (% of control) [4]: 13.2% |
| COc1cc2c(cc1OC)CN(CCCN1C(=O)CSC1c1cc(C(C)(C)C)c(O)c(C(C)(C)C)c1)CC2 (centres undefined) | 200 | 1 | – |
| CNCCCN1C(=O)CSC1c1cc(C(C)(C)C)c(O)c(C(C)(C)C)c1 (centres undefined) | 2400 | – | – |
| Cc1cc(C(C)(C)C)c(O)c(C(C)(C)C)c1 | – | – | Control [5]: 19.7% and 0.9% |
